Measurements reported in ChEMBL document CHEMBL4840318, “The Total Chemical Synthesis and Biological Evaluation of the Cationic Antimicrobial Peptides, Laterocidine and Brevicidine” (2021).
In brackets after ≈: the same amount, converted by molar mass. Positions of bridges follow the written chain, without caps; N, C: chain ends. Non-standard residues stand in square brackets, D forms with d. Residues, ends and D or L forms follow the SMILES beside them. ξ: configuration not given here. *: point of attachment. Octanoyl(7-Me) = CC(C)CCCCCC(=O)*; Hexanoyl(4ξ-Me) = CCC(C)CCC(=O)*; dOrn = NCCC[C@@H](N)C(=O)O; X1 = CC[C@H](C)CCCCC(=O)*; Orn = NCCC[C@H](N)C(=O)O; Dab = NCC[C@H](N)C(=O)O

Columns and labels:
Format in all cases: functional
Escherichia coli [1] = assay: Antibacterial activity against Escherichia coli ATCC 25922 assessed as inhibition of bacterial growth incubated for 18 hrs by CLSI protocol based method
Procedure, shortened: (§1)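 CLSI broth microdilution in cation-adjusted Mueller Hinton broth, in polypropylene plates. Bacteria were grown at 37 °C with shaking (200 rpm) for 8 h, then diluted into fresh medium and added to the wells. Compounds were tested as twofold dilutions from 64 to 0.25 μM (final), in triplicate, with growth and sterility controls. Plates were incubated at 37 °C with shaking. MIC is the lowest concentration with no growth, consistent across three biological replicates.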

Staphylococcus aureus [2] = assay: Antibacterial activity against Staphylococcus aureus ATCC 29213 assessed as inhibition of bacterial growth incubated for 18 hrs by CLSI protocol based method; procedure, shortened: as §1
Staphylococcus aureus [3] = assay: Antibacterial activity against methicillin-resistant Staphylococcus aureus assessed as inhibition of bacterial growth incubated for 24 hrs by multiplate photometer method
Escherichia coli [4] = assay: Antibacterial activity against Escherichia coli ATCC 25922 assessed as inhibition of bacterial growth incubated for 24 hrs by multiplate photometer method

Row | Compound | MIC (Escherichia coli [1]) | MIC (Staphylococcus aureus [2]) | MIC (Staphylococcus aureus [3]) | MIC (Escherichia coli [4])
1 | CCC(C)CCC(=O)N[C@H](CC(N)=O)C(=O)N[C@H](Cc1ccc(O)cc1)C(=O)N[C@H](Cc1c[nH]c2ccccc12)C(=O)N[C@H](CCCN)C(=O)N[C@@H](CCCN)C(=O)NCC(=O)N[C@H](CCCN)C(=O)N[C@@H](Cc1c[nH]c2ccccc12)C(=O)N[C@@H]1C(=O)N[C@@H]([C@@H](C)CC)C(=O)NCC(=O)N[C@@H](CO)C(=O)O[C@@H]1C (some centres undefined) ({Hexanoyl(4ξ-Me)}-[dN][dY][dW][dOrn][Orn]G[dOrn]WTIGS; ester 9-C) | 2 µg/mL (≈ 1.32 µM) | > 64 µg/mL | > 64 µg/mL | 2 µg/mL (≈ 1.32 µM)
2 | CC[C@H](C)CCCCC(=O)N[C@@H](CCN)C(=O)N[C@H](C(=O)N[C@@H](CCN)C(=O)N[C@H]1CCNC(=O)[C@H]([C@@H](C)O)NC(=O)[C@H](CCN)NC(=O)[C@H](CCN)NC(=O)[C@H](CC(C)C)NC(=O)[C@@H](Cc2ccccc2)NC(=O)[C@H](CCN)NC1=O)[C@@H](C)O (X1-[Dab]T[Dab][Dab][Dab][dF]L[Dab][Dab]T; lactam 4-C) | 0.3 µg/mL (≈ 0.249 µM) | > 64 µg/mL | 32 µg/mL (≈ 26.6 µM) | 1 µg/mL (≈ 0.831 µM)
3 | CC[C@H](C)[C@@H]1NC(=O)[C@@H](NC(=O)[C@H](Cc2c[nH]c3ccccc23)NC(=O)[C@@H](CCCN)NC(=O)CNC(=O)[C@H](CCCN)NC(=O)[C@@H](CCCN)NC(=O)[C@@H](Cc2c[nH]c3ccccc23)NC(=O)[C@@H](Cc2ccc(O)cc2)NC(=O)[C@@H](CO)NC(=O)CCCCCC(C)C)[C@@H](C)OC(=O)CNC(=O)CNC(=O)[C@H](CC(N)=O)NC1=O ({Octanoyl(7-Me)}-[dS][dY][dW][dOrn][Orn]G[dOrn]WTINGG; ester 9-C) | 0.25 µg/mL (≈ 0.156 µM) | > 64 µg/mL | > 64 µg/mL | 2 µg/mL (≈ 1.25 µM)
4 | CC1(C)S[C@@H]2[C@H](NC(=O)[C@H](N)c3ccc(O)cc3)C(=O)N2[C@H]1C(=O)O [AMOXICILLIN] | 6 µg/mL (≈ 16.4 µM) | 3 µg/mL (≈ 8.21 µM) |  | 
